High-throughput results from PubChem.
Hep lipid drop: inhibitors of hepatocyte lipid droplet formation, primary screen, imaging, high-throughput imaging, BODIPY stain | AML12 mouse hepatocytes, oleate lipid droplets | inhibition, % at 6.5 µM | 240,000 tested, 0.4% active | AID 1656, 2009;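 active = lipid droplet intensity inhibited by at least 50%, with more than 500 cells counted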
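Assay system: AML12 mouse liver cells | Compound: 6.5 µM single-point dosing | Schedule: Overnight exposure | Technique: Fluorescence imaging, 20x objective, two fields per well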
GRIN3A LBD mod: binders of NR3A ligand-binding domain, primary screen, biophysical, differential scanning fluorimetry, uHTS; 340,000 tested, 2.5% active; AID 1259313, 2017; NR3A LBD differential scanning fluorimetry, Tm shift; 0% = protein alone, 100% = glycine-bound protein; Glutamate receptor ionotropic, NMDA 3A (GRIN3A) ligand-binding domain; Tm shift relative to glycine control, % at 25 µM;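 active = melting temperature shift of at least 10% of the positive control shift, at one fixed dose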
GASC-1 inh: inhibitors of GASC-1 histone demethylase, primary screen, biochemical, fluorescence, DELFIA europium; AID 2099, 2009; Lysine-specific demethylase 4C (Homo sapiens), Q9H3R0; GST-JMJD2C(1-420) H3K9me3 demethylation; 330,000 tested, 0.069% active; inhibition, % at 2.35 µM;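 active = more than half of a compound's replicate wells show inhibition beyond 50%, single wells judged on their own value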;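 also: signal counts dimethyl H3K9 product captured on neutravidin plate; 0% = median of DMSO wells and 100% = 0.3 times that DMSO median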
GC-B act: human GC-B receptor activators, primary screen, HEK293 GC-B cells, cGMP TR-FRET, EC30 CNP | Atrial natriuretic peptide receptor 2 (Homo sapiens), P20594 | 0% at EC30 CNP, 100% saturating CNP | activation, % at 10 µM | 370,000 tested, 0.11% active | AID 1920062, 2024;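 active = activation at 10 µM reaching about 35% in either raw or pattern-adjusted values, limit read from the data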
aDG glyco up: activators of alpha-DG glycosylation, primary screen, uHTS, Pro5-aDG cells, AlphaScreen; alpha-DG glycosylation AlphaScreen (IIH6); 0% Pro5, 100% B10-LARGE cell signal; AID 624168, 2012; 360,000 tested, 0.22% active; activation, % at 10 µM;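 active = activation of at least 8% versus controls, or a plate z-score of at least 8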;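 also: Pro5 are CHO cells carrying HIG-tagged alpha-DG that lacks glycosylation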
NPR1 activator: GC-A stimulated cGMP production enhancers – HEK293 GC-A cells, cGMP TR-FRET, EC30 ANP, primary screen; Atrial natriuretic peptide receptor 1 (Homo sapiens), P16066; 0% at EC30 ANP, 100% saturating ANP; activation, % at 10 µM; 370,000 tested, 0.14% active; AID 1671463, 2021; in the data active = activation above about 40%
The depositor's hits bear a star. Sampled rows, rich in hits. Any-hit rate of the full collection: about 3%.

`Cc1ccc(CN2CCN(CC(=O)N=Nc3c(O)[nH]c4ccccc34)CC2)cc1` gave Hep lipid drop -28, GRIN3A LBD mod 20*, GASC-1 inh 2, GC-B act 2, aDG glyco up 1 and NPR1 activator 5.
CN1C2=N[C@H](c3ccc(Br)cc3)CC(=O)N2/C(=C\c2ccccc2)[C@@H]1c1ccccc1 was read as GC-B act -28 and NPR1 activator -31.
O=C(Nc1cc(Cl)ccc1F)C1CCCN(c2nnc(-n3cccc3)s2)C1 (stereo unspecified) was read as GC-B act -1 and NPR1 activator 2.
For N#C/C(=C/c1ccc(N2CCCCC2)cc1)c1cccc(F)c1 the results were Hep lipid drop 36, GRIN3A LBD mod 12*, GASC-1 inh -7, GC-B act 2, aDG glyco up -1 and NPR1 activator -3.
For COC(=O)c1cccc(OCC(O)Cn2ccnc2)c1 (stereo unspecified) the results were GRIN3A LBD mod -4, GASC-1 inh 10, GC-B act 2, aDG glyco up 0 and NPR1 activator 3.
For O=C(Nc1ccccc1)Nc1ccc(Br)c(Cl)c1 the results were Hep lipid drop -25, GRIN3A LBD mod 30*, GASC-1 inh -2, GC-B act -4, aDG glyco up 1 and NPR1 activator -1.
Screening O=[N+]([O-])c1cccc(NC(=S)NCCc2ccccc2)c1 returned Hep lipid drop -6, GRIN3A LBD mod 33*, GASC-1 inh inconclusive, GC-B act 1, aDG glyco up 2 and NPR1 activator 6.
For COc1ccc(C(=O)Nc2nc(-c3cccs3)cs2)cc1 the results were Hep lipid drop 42, GRIN3A LBD mod 16*, GASC-1 inh -4, GC-B act -6, aDG glyco up 0 and NPR1 activator 9.
For O=C(Nc1ccc(C(F)(F)F)cc1)c1cc(-c2cccnc2)nc2ccc(Br)cc12 the results were GRIN3A LBD mod 34*, GASC-1 inh -38, GC-B act 3, aDG glyco up 0 and NPR1 activator 10.
For O=C(c1ccc(Cl)cc1)C1CCN(c2ncnc3sccc23)CC1 the results were GC-B act -6 and NPR1 activator -2.
N#CCC(=O)N/N=C/c1cn(Cc2ccc(Cl)c(Cl)c2)c2ccccc12 was read as Hep lipid drop -3, GRIN3A LBD mod 31*, GASC-1 inh 4, GC-B act -2, aDG glyco up 0 and NPR1 activator 3.
For CCOc1cc(-c2sc(Nc3ccc(CC)cc3)n[n+]2-c2ccccc2)ccc1OC the results were GRIN3A LBD mod 1, GASC-1 inh 0, GC-B act -2, aDG glyco up 0 and NPR1 activator -1.
COC(=O)[C@]12C[C@H](CC(=O)NCCC(C)C)C(=O)N(Cc3ccc4c(c3)OCO4)C1=C[C@H](C(C)C)O[C@@H]2C1CC1 was read as GC-B act -5 and NPR1 activator -10.
Cc1ccc(NC(=O)Cc2cccc(OC(F)(F)F)c2)c(S(=O)(=O)N2CCOCC2)c1 was read as GC-B act 6 and NPR1 activator 4.
Screening C(=N\n1c2ccccc2c2ccccc21)/c1ccccc1 returned Hep lipid drop -10, GRIN3A LBD mod -28, GASC-1 inh -1, GC-B act -4, aDG glyco up 0 and NPR1 activator -2.
For O=C(NCC1CCCO1)C1CCN(C(=O)c2ccc(Br)cc2)CC1 (stereo unspecified) the results were Hep lipid drop 9, GRIN3A LBD mod 14*, GASC-1 inh -3, GC-B act 2, aDG glyco up 0 and NPR1 activator 1.
For CCc1cc2c(=O)n(CC(C)C)cnc2s1 the results were Hep lipid drop -10, GRIN3A LBD mod 18*, GASC-1 inh 8, GC-B act -6, aDG glyco up 0 and NPR1 activator 0.
For Cc1cccc(NS(=O)(=O)c2ccc(NC(=O)CN(c3cc([N+](=O)[O-])ccc3C)S(C)(=O)=O)cc2)c1 the results were Hep lipid drop 1, GRIN3A LBD mod 22*, GASC-1 inh 4, GC-B act -1, aDG glyco up 1 and NPR1 activator -4.
For Cc1cccc(NC(=O)c2ccc(NC(=O)c3ccccc3Br)cc2)c1 the results were Hep lipid drop -4, GRIN3A LBD mod 27*, GASC-1 inh 5, GC-B act 4, aDG glyco up 0 and NPR1 activator 0.
Screening O=C(NC1CCCCN(Cc2cccc(C(F)(F)F)c2)C1=O)c1ccc(Cl)cc1 (stereo unspecified) returned GC-B act 5 and NPR1 activator 8.
Screening CCOC(=O)CC[C@@H]1CC[C@]2(CCCN(C(=O)c3ccco3)C2)O1 returned GC-B act 8 and NPR1 activator 0.
For O=C(O)c1ccccc1NS(=O)(=O)c1ccc(NN=Cc2cccc(Cl)c2)c([N+](=O)[O-])c1 the results were GRIN3A LBD mod 32*, GASC-1 inh -7, GC-B act -2, aDG glyco up 0 and NPR1 activator -2.
Screening CCCC(=O)N(Cc1cc(=O)[nH]c2ccccc12)c1cccc(C)c1 returned Hep lipid drop -31, GRIN3A LBD mod -3, GASC-1 inh -5, GC-B act -12, aDG glyco up 0 and NPR1 activator -23.
Screening Nc1ncnc2c1ncn2[C@@H]1O[C@H](CNC(=O)[C@@H](N)C2CCCCC2)[C@@H](O)[C@H]1O returned GRIN3A LBD mod 15*, GC-B act -1, aDG glyco up 0 and NPR1 activator -2.
For O=C(COC(=O)c1ccc(NS(=O)(=O)c2cccs2)cc1O)Nc1nc2ccccc2s1 the results were Hep lipid drop -1, GRIN3A LBD mod 19*, GASC-1 inh 1, GC-B act -9, aDG glyco up 0 and NPR1 activator -7.
For Cc1ccc(NC(=O)c2cc3ccccc3o2)cc1Cl the results were Hep lipid drop -5, GRIN3A LBD mod 35*, GASC-1 inh -2, GC-B act -3, aDG glyco up 0 and NPR1 activator 3.
`COC(=O)[C@]12C[C@H](CC(=O)NCC3CCCCC3)C(=O)N(Cc3ccccc3)C1=C[C@H](C1CCCC1)O[C@@H]2C` gave GC-B act -20 and NPR1 activator -13.
`C[C@H](CO)N1C[C@H](C)[C@@H](CN(C)C(=O)Nc2ccc(C(F)(F)F)cc2)Oc2ccc(NC(=O)Nc3ccc4c(c3)OCO4)cc2C1=O` gave GRIN3A LBD mod 11*, GC-B act -2, aDG glyco up 0 and NPR1 activator 0.
